# An excerpt weighted towards active compounds, which were near 1.5% of everything screened.
# Rin1 Abl inh: human Rin1-Abl interaction inhibition; P00519+Q13671; TR-FRET Rin1/Abl binding, biochemical; inhibition, % at 7.35 µM; hit rate 0.4% among 360,000; in the data active = inhibition above about 5%, passing the limit was not always enough
# TbMetRS inhib: blocks T. brucei methionyl-tRNA synthetase activity; purified T. brucei MetRS, ATP depletion, Kinase-Glo luminescence; AID 624268; inhibition, % at 11.9 µM; hit rate 0.4% among 360,000;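 active = inhibition above a per-plate cutoff of the control wells' mean inhibition plus 3 SD, cut at about 5.5% in these data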;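 also: 0% = DMSO wells median and 100% = median of wells with control inhibitor compound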
#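 Assay system: T. brucei methionyl-tRNA synthetase, purified | Medium: HEPES buffer with MgCl2, KCl, DTT, spermine, BSA, pyrophosphatase | Compound: 11.9 µM single point | Incubation: 15 min enzyme-compound preincubation, 2 h reaction, 10 min detection, 25 °C | Measured by: Kinase-Glo luciferase luminescence reporting remaining unconsumed ATP | Measure: % inhibition normalized to control-well medians | Replication: Singlicate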
# PKA-R1A activ: PKA-R1A complex activation | AID 504707 | hit rate 0.083% among 340,000 | activation, % at 11.4 µM | P00514+P68181 | PKA-R1A dissociation, Cy5-IP20 fluorescence polarization; scaled: DMSO 0%, 113 µM cGMP 100%;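 active = percent activation above the mean of all tested compounds plus 3 SD, cut at about 19% in these data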;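 also: higher means more PKAc released from R1A so a rise in polarization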
# PKA-R2B act: activators of human PKA-R2B complex | P22694+P31323 | PKA-R2B holoenzyme dissociation, Cy5-IP20 fluorescence polarization; R2B truncated from residue 108, S112A mutant; 0% DMSO only, 100% 113 µM cGMP | activation, % at 11.4 µM | hit rate 0.079% among 340,000 | AID 504700;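 active = activation above a cutoff set at the mean over all compounds plus 3 SD, cut at about 18% in these data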;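 also: higher means more holoenzyme dissociation and a rise in polarization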
# Target sequence (P31323 whole entry, looked up, other chains not shown, the tested form may be a part): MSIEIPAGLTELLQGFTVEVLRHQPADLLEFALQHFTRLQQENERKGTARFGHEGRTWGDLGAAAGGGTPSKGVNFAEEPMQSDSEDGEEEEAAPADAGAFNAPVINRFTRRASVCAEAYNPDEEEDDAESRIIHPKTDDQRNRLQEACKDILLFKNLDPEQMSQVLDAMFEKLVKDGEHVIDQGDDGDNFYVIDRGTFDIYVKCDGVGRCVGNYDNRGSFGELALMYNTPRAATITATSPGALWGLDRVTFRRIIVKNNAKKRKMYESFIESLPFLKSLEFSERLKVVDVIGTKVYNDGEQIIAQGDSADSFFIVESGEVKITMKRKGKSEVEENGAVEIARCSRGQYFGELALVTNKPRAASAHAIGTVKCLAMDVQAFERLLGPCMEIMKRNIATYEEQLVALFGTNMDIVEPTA
# Cardio protect: modulators protecting cardiomyocytes from myocardial damage. hit rate 0.63% among 360,000. AID 588492. H9c2 cardiomyocytes, H2O2 injury protection, ATPLite, 2 h. protection from H2O2 cell death, % at 20 µM;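 active = compounds giving at least 50% protection of heart cells from peroxide-induced death in the single-dose screen, raw or plate-pattern-corrected value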;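 also: 0% = DMSO wells with peroxide and 100% = DMSO wells without peroxide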
# Tb MetRS conf: Trypanosoma brucei MetRS inhibition confirmed | hit rate 93% among 1,400 | AID 624412 | T. brucei MetRS enzyme, luminescence (ATP depletion) | shares compounds with TbMetRS inhib | inhibition, % at 11.9 µM; in the data active = inhibition above about 7%
# Jurkat tox: kills Jurkat cells in T. brucei MetRS counterscreen | shares compounds with TbMetRS inhib | Jurkat cells viability, ATP luminescence | inhibition, % at 8.3 µM | hit rate 12% among 1,400; in the data active = inhibition above about 15%;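 also: 0% = vehicle and 100% = reference inhibitor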
# TbMetRS FP orth: inhibits T. brucei methionyl tRNA synthetase in orthogonal FP test | shares compounds with TbMetRS inhib | purified T. brucei MetRS, fluorescence polarization | inhibition, % at 11.9 µM | hit rate 44% among 1,400; in the data active = inhibition above about 17%;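 also: 0% = vehicle wells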
# * marks the source's active call; other numbers are inactive results; . = no result given.
SMILES,Rin1 Abl inh,TbMetRS inhib,PKA-R1A activ,PKA-R2B act,Cardio protect,Tb MetRS conf,Jurkat tox,TbMetRS FP orth
CCCNC(=O)N[C@H]1C=C[C@H](CC(=O)NC2CCCCC2)O[C@@H]1CO,.,-1.0,.,.,.,.,.,.
COc1ccc(NC(=O)CC2C(=O)N(c3ccc(OC)cc3)C(=S)N2NC(=O)c2cccc(F)c2)cc1 (stereo unspecified),0.2,0.7,7.7,6.5,3.7,.,.,.
O=C(NC1CCCCC1)N1CCCC(c2nc3ccccc3[nH]2)C1 (stereo unspecified),-1.3,9.2*,-14.9,-5.2,1.2,16.2*,-2.5,9.4
Clc1ccc(-c2nnc(SCc3nc4ccccc4[nH]3)o2)c(Cl)c1,1.1,77.6*,-9.8,-5.2,-16.9,101.0*,4.7,90.2*
O=S(=O)(c1ccccc1)C1CC1(c1ccccc1)c1ccccc1 (stereo unspecified),6.1,-0.2,-8.8,-6.4,0.0,.,.,.
O=C(CCC(=O)Nc1ccccc1Cl)N/N=C/c1c[nH]c2ccccc12,0.2,8.0*,-3.9,-9.1,-7.3,15.6*,-3.2,1.6
CNc1ccc(Br)cc(C(=O)/C=C/c2cccc(OC)c2OC)c1=O,2.8,-0.7,-11.3,-1.4,18.3,.,.,.
COc1ccc(-c2cc(C(=O)NN)[nH]n2)cc1,-0.5,-1.7,-5.0,-5.5,4.7,.,.,.
O=C(CC1C(=O)N(c2ccc(Cl)cc2)C(=S)N1CCc1ccncc1)Nc1ccc(F)cc1 (stereo unspecified),1.4,21.5*,5.0,4.7,-10.6,23.4*,1.7,23.5*
Clc1cccc(-c2nnc(SCc3nc4ccccc4[nH]3)n2Cc2ccco2)c1,0.9,1.3,0.4,-7.9,-2.5,.,.,.
OC(c1ccc(CN2CCCCC2)cc1)c1ncc(-c2ccccc2F)[nH]1 (stereo unspecified),1.5,-0.2,.,.,13.8,.,.,.
OCC[C@@H]1C[C@H](O)[C@@H](O)[C@]2(CCc3ccccc3CO2)O1,-2.4,-0.1,0.6,6.6,-2.8,.,.,.
O=C(NCc1nc2ccccc2[nH]1)C1=C[C@@H](C2CCCCC2)C[C@@H](OCc2ccc(CO)cc2)O1,5.7,9.0*,-10.7,-2.9,-19.5,82.1*,1.0,53.9*
NC(Cc1ccc(C(F)(F)F)cc1)c1csc(Nc2cc(Oc3ccccc3)ncn2)n1 (stereo unspecified),3.9,-0.3,.,.,-12.3,.,.,.
COc1ccc(NC(=O)CC2C(=O)N(C)C(=S)N2CCc2ccc(F)cc2)cc1 (stereo unspecified),-1.4,49.7*,.,.,-2.9,66.7*,11.7,43.3*
Cc1ccc2nc3sc(C(=O)NCc4ccco4)c(N)c3cc2c1,-4.1,0.1,-12.8,-17.4,-11.0,.,.,.
COCCN(C(=O)c1csnn1)C(C(=O)NC1CCCCC1)c1ccc(Cl)cc1 (stereo unspecified),0.1,9.2*,1.7,2.3,-2.4,2.0,-1.8,-2.2
Cc1onc(-c2ccccc2Cl)c1C(=O)NNC(=O)c1cccc(F)c1,1.3,-0.8,1.1,3.2,5.0,.,.,.
O=C(Cn1[nH]c(=O)c2ccccc2c1=O)OCC(=O)c1ccccc1Cl,2.3,-0.6,-1.6,6.8,22.3,.,.,.
O=C(NCc1ccccc1)C1=C[C@H](c2ccc3c(c2)OCO3)C[C@H](OCc2ccc(CO)cc2)O1,1.9,-0.3,-3.8,-7.1,19.4,.,.,.
O=C(NNC(=O)c1cc2ccccc2[nH]1)OCc1ccccc1,2.5,13.2*,0.4,2.4,-6.1,46.3*,-11.6,18.6*
COc1ccc(N2CCN(CCNC(=O)Nc3ccc(Cl)cc3)CC2)cc1,2.2,12.1*,-8.8,-4.8,-1.7,25.5*,6.8,13.4
Cc1ccc(C2CC2C(=O)NNC(=S)Nc2cccc(Cl)c2)cc1 (stereo unspecified),-4.5,6.5*,4.9,-3.9,-13.7,13.8*,-0.1,9.6
Cc1cc(=O)n2nc(N3CCCC(C(=O)NC4CCC(C)CC4)C3)sc2n1 (stereo unspecified),2.3,-0.7,-6.5,2.9,-6.2,.,.,.
Cc1ccc(NS(=O)(=O)c2c(C)[nH]c(C)c2C(=O)N2CCCCC2)c(Br)c1,3.2,23.6*,-3.0,0.2,-3.3,39.1*,2.0,15.2
SMILES,Rin1 Abl inh,TbMetRS inhib,PKA-R1A activ,PKA-R2B act,Cardio protect,Tb MetRS conf,Jurkat tox,TbMetRS FP orth
COc1ccc(S(=O)(=O)N2CCCC(C(=O)NCCC(C)C)C2)cc1 (stereo unspecified),2.0,-0.1,0.3,0.5,-9.7,.,.,.
Cc1[nH]c(C)c(S(=O)(=O)Nc2cccc(Cl)c2C)c1C(=O)N1CCCCC1,-0.7,24.4*,-4.2,6.5,-3.6,41.1*,0.9,19.8*
COc1ccc(CCn2c(=N)c(C(=O)NCCN3CCOCC3)cc3c(=O)n4ccccc4nc32)cc1OC,-2.0,0.0,-11.0,-2.6,20.0,.,.,.
CCc1ccccc1OCC(=O)Nc1cccc(S(=O)(=O)NC2=NCCCCC2)c1,-1.0,19.6*,3.7,1.6,-4.6,40.5*,3.6,17.9*
CN(CC(=O)Nc1cccc(F)c1)C(=O)c1cc(S(=O)(=O)N(C)C)ccc1N1CCCC1,4.2,10.0*,-6.2,-2.3,-0.9,27.5*,2.5,9.9
COc1ccc(NC(=O)CC2C(=O)N(C)C(=S)N2CCc2ccccc2)cc1 (stereo unspecified),0.4,49.9*,-3.4,-1.2,-4.0,48.8*,5.2,25.2*
C=CCN1C(=O)c2ccc(C(=O)OCC(=O)N3CCN(c4ccccc4)CC3)cc2C1=O,0.7,-0.3,-7.9,8.0,-2.4,.,.,.
COc1ccc(C(=O)Nc2cc3c(cc2N2CCCCC2)n(C)c(=O)n3C)cc1OC,-0.9,-0.4,10.2,1.1,29.9,.,.,.
O=C(Nc1ccccc1)Nc1cc(OCC(F)(F)F)cc(OCC(F)(F)F)c1,3.4,6.9*,-18.4,-10.2,-11.2,15.0*,89.1*,71.8*
Cc1nnc(Nc2ccc(C(=O)O)cc2)[nH]c1=O,0.7,6.8*,2.1,-1.7,-4.9,14.3*,-0.4,2.7
COc1ccc(CCN2C(=S)N(C)C(=O)C2CC(=O)Nc2ccc(OC)cc2)cc1 (stereo unspecified),-2.0,44.1*,6.3,-8.9,3.4,62.4*,-4.3,31.0*
COc1ccc(Cl)cc1NC(=O)C1CCN(C(=O)C2CC(=O)N(c3ccc(C)cc3)C2)CC1 (stereo unspecified),2.3,-0.6,-11.3,-1.1,3.2,.,.,.
COc1ccc(C)cc1NC(=O)NNC(=O)C(C)Oc1ccc([N+](=O)[O-])cc1 (stereo unspecified),0.9,-0.4,5.5,5.5,0.1,.,.,.
O=C(NCc1cccc(C(F)(F)F)c1)c1cccc(S(=O)(=O)NCc2ccccc2)c1,-2.4,23.1*,-5.1,-19.5,-10.7,21.8*,6.0,7.8
CCn1c(COc2ccc(C)cc2)nnc1SCc1nc2ccccc2[nH]1,3.5,15.3*,-2.8,6.5,-5.8,19.8*,10.7,7.5
O=C(NCc1nc2ccccc2[nH]1)C1=C[C@H](C2CCCCC2)C[C@H](OCCCCO)O1,-1.0,58.8*,6.3,0.2,-4.2,74.8*,6.7,52.8*
O=C(Nc1ccc2oc(-c3ccccc3F)nc2c1)c1cncc(Br)c1,-0.3,-0.8,6.0,-3.4,1.2,.,.,.
